Experimental data as given in article PMC3085913 (NeuroImage, 2011).
Entries after “also recorded” stand apart in the source; their conditions may differ.

Experiments:
[1] = system: N2a mouse neuroblastoma cells; test: MTS cell proliferation; format: cell-based; settings: 72 hrs
[2] = system: Aβ plaques in APP and APP/PS1 transgenic AD mice; settings: MRI after injection; ref Wadghiri et al., 2003; cited from earlier work
[3] = system: APP/PS1 Tg and wild-type mice; test: Toxicity observed in experimental animals; format: in vivo, mouse; settings: 0.2 mmol Fe/kg femoral i.v. with 15% mannitol
[4] = system: amyloid plaques in APP/PS1 Tg mouse brain; format: in vivo; settings: femoral i.v. with mannitol; third echo, TE = 17.5
Outline: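 Aged 13–17-month APP/PS1 mice and age-matched C57Bl/6J controls received the test conjugate at 0.2 mmol Fe/kg in 200 μl 15% mannitol/PBS, infused via right femoral vein at 60 μl/min under isoflurane. Later: pentobarbital 150 mg/kg i.p., transaortic perfusion with PBS then 4% paraformaldehyde. Extracted brains scanned overnight, up to four together; third echo of four-echo set. 6E10/4G8 histology for matching. 13 Tg vs 12 wild-type.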

[5] = system: amyloid plaques in APP/PS1 Tg and wild-type mouse brain; format: in vivo; settings: two 14-month-old APP/PS1 mice, before and 6 hs after contrast injection; data not shown
Outline: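 Mice received the test conjugate at 0.2 mmol Fe/kg in 200 μl 15% mannitol/PBS by right femoral vein infusion at 60 μl/min, under isoflurane (2.5% induction, 1–1.5% maintenance). Scanned 6 h post-injection; two 14-month-old APP/PS1 mice were also scanned pre-injection. 3D four-echo acquisition; third echo (TE=12.3 ms) gave the T2*-weighted images. Checked against matched immunostained sections.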

[6] = system: APP/PS1 Tg and wild-type mouse brain (amyloid plaques); test: ROI-based absolute T2* measurement, in vivo μMRI; settings: contrast injected APP/PS1 Tg versus contrast injected wild-type mice
[7] = system: APP/PS1 Tg versus wild-type mouse brain (amyloid plaques); test: Voxel-based morphometry; format: in vivo; settings: for VBM cluster T-score: WT n=12 vs AD Tg n=13; for VBM cluster Extent: WT n=12 vs AD Tg n=13 after contrast injection
[8] = system: humans; settings: patients, ref Castillo et al., 2009, Tang and Lobel; cited from earlier work
[9] = system: blood brain barrier; settings: rodents, after intra-arterial carotid injection; ref McCarty et al., 2009; cited from earlier work

## Aβ1-42: Aβ 1-42 peptide synthesized in the W.M. Keck Facility at Yale University [reference compound]
[1]; 10 μM, MTS, 490 nm, percent of non-treated control
  reduction in cell viability: 50%

## MION-Aβ1-40: Aβ1-40 magnetically labeled with monocrystalline iron oxide nanoparticles (MION)
[2]
  plaque visualization as hypointense spots (in words): hypointense spots characterized by loss of signal intensity

## USPIO-Aβ1-42: ultrasmall superparamagnetic iron oxide (USPIO) nanoparticles linked to Aβ1-42 peptide using standard EDC/NHS coupling methods
[3]
  toxicity in experimental animals (in words): no evidence of toxicity in our experimental animals
[4]
  plaque detection on ex vivo μMRI, APP/PS1 mice: Amyloid plaques were also detected; also recorded: Many plaques can be detected in APP/PS1 mice
[1]; bound Aβ1-42 10 μM, Newman-Keuls post-hoc
  cell viability, USPIO versus USPIO-Aβ1-42 (significance in words): did not differ significantly
[1]; bound Aβ1-42 10 μM, USPIO matched, Newman-Keuls post-hoc
  cell viability versus control untreated cells (significance in words): did not differ significantly
[5]
  amyloid plaque detection pre- versus postinjection: Amyloid plaques were only detected in the postinjection images
[6]
  p, T2* difference in left and right cortex (Figure 5C): < 0.01
[7]; APP/PS1 (n=13) versus wild-type (n=12), USPIO-Aβ1-42 injected
  VBM difference in cerebellum (in words): No differences were seen in the cerebellum
[7]; cluster AuD, Cortex (R)
  VBM cluster T-score: 3.02
  VBM cluster Extent: 1388 voxels
[7]; cluster FrA, Cortex (L)
  VBM cluster T-score: 5.03
  VBM cluster Extent: 1123 voxels
[7]; cluster HDB, Cortex (R)
  VBM cluster T-score: 4.02
  VBM cluster Extent: 685 voxels
[7]; cluster LEnt, Cortex (L)
  VBM cluster T-score: 3.78
  VBM cluster Extent: 656 voxels
[7]; cluster M1, Cortex (L)
  VBM cluster T-score: 3.48
[7]; cluster M2, Cortex (R)
  VBM cluster T-score: 3.71
[7]; cluster PoDG, Hippocampus (R)
  VBM cluster T-score: 4.42
  VBM cluster Extent: 20830 voxels
[7]; cluster RSG, Cortex (L)
  VBM cluster T-score: 5.00
  VBM cluster Extent: 1624 voxels
[7]; cluster S1BF, Cortex (L)
  VBM cluster T-score: 4.92
  VBM cluster Extent: 36911 voxels
[7]; cluster S1FL, Cortex (L)
  VBM cluster T-score: 3.30
  VBM cluster Extent: 653 voxels
[7]; cluster S1FL, Cortex (R)
  VBM cluster T-score: 4.27
  VBM cluster Extent: 4637 voxels
[7]; cluster SuG, Colliculus (R)
  VBM cluster T-score: 4.72
  VBM cluster Extent: 2194 voxels

## OC[C@@H](O)[C@@H](O)[C@H](O)[C@H](O)CO [mannitol]
[8]
  tolerability of intravenous mannitol (in words): much better tolerated and is used safely in patients
[9]
  time of maximum BBB disruption, intra-arterial carotid: 5 min
